This note sets out measurements from ChEMBL document CHEMBL1133565 (J Med Chem, 2000).

Experiment [1] addresses T1, Sodium-dependent dopamine transporter (Homo sapiens, UniProt Q01959). In words: Ratio of dopamine uptake to dopamine binding.
In experiment [2] the target is T1, Sodium-dependent dopamine transporter. Kind of experiment: Binding affinity against cloned human dopamine transporter using 40-80 pM [125I]RTI. The essentials: (§1)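 Membranes from cells expressing recombinant human transporters: DAT in C6 cells, later HEK293; SERT and NET in HEK293. Cells lysed (2 mM HEPES, 1 mM EDTA), spun at 30000g, resuspended in 0.32 M sucrose, about 15 µg protein. GF/C filtration. Duplicates; IC50 converted to Ki by Cheng-Prusoff.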

Experiment [3] concerns the target T2, Sodium-dependent serotonin transporter (Homo sapiens, UniProt P31645). In words: Inhibition of reuptake of [3H]5-HT (20 nM) by serotonin transporter. The essentials: (§2)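 Uptake used whole confluent cells: hSERT in HEK293; hDAT in C6, later HEK293. Cells were washed and scraped in PBS at 25 °C, then preincubated 10 min with drug in Krebs HEPES at 25 °C. [3H]5HT or [3H]DA was added at 20 nM final for 10 min, then filtered on 0.05% polyethylenimine-soaked filters. Six drug concentrations, each in triplicate.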
Target sequence in this assay (P31645 whole entry): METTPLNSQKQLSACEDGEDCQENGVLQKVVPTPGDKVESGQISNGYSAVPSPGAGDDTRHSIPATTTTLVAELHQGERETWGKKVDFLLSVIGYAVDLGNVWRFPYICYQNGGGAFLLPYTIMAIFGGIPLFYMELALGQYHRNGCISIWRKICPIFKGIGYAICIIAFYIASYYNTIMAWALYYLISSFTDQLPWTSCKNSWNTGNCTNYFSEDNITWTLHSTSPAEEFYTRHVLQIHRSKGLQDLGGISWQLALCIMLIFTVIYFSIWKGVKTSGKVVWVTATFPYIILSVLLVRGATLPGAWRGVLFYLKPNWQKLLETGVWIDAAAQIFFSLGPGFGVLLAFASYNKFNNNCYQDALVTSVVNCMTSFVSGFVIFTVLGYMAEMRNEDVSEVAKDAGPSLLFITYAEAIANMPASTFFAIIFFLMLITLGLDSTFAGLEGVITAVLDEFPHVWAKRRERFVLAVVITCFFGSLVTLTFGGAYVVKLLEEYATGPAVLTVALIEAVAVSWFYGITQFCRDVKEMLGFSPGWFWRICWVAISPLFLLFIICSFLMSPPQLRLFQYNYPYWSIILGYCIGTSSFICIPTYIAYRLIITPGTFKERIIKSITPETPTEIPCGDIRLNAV

Experiment [4] deals with T2, Sodium-dependent serotonin transporter. In words: Binding affinity against cloned serotonin human transporter using 40-80 PM [125I]RTI. In short, it runs like this:
as §1
Target sequence in this assay (P31645 whole entry): as above

For experiment [5], the target named is T3, Sodium-dependent noradrenaline transporter (Homo sapiens, UniProt P23975). Kind of experiment: Binding affinity against norepinephrine cloned human transporter using 40-80 pM [125I]RTI.
Target sequence in this assay (P23975 whole entry): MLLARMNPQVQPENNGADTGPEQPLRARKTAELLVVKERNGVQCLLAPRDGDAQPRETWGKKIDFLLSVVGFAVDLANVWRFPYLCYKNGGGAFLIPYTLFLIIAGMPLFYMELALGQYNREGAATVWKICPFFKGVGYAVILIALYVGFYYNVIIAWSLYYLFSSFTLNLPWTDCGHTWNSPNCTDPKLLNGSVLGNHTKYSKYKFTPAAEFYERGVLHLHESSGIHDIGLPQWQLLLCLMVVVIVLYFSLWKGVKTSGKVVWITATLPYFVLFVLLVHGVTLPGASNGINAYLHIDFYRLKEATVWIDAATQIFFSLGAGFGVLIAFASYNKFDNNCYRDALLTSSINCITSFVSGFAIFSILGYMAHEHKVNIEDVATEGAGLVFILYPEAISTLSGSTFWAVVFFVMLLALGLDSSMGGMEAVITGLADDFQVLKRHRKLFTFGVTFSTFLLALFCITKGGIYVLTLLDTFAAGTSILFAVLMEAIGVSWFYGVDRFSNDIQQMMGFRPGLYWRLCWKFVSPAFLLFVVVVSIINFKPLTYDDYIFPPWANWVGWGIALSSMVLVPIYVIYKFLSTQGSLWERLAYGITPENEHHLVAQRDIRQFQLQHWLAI
The target in experiment [6] is T1, Sodium-dependent dopamine transporter. In words: Inhibition of reuptake of [3H]DA (20 nM) by dopamine transporter. The essentials:
as §2

For experiment [7], the species on record is Mus musculus. Kind of experiment: Effective dose on 8 hr locomotor assay in mice (value is standard error of the population of 72 independent determinations). The format is functional. In short, it runs like this: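 Groups of 8 nonhabituated male Swiss-Webster mice (Hsd:ND4, 2-3 months), dosed ip in 0.9% saline vehicle just before testing. Horizontal photobeam breaks counted in 10-min bins for 8 h from 0800 h, one mouse per chamber.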

Experiment [8] concerns the target T3, Sodium-dependent noradrenaline transporter. Kind of experiment: Inhibition of reuptake of [3H]-NE (20 nM) by norepinephrine transporter.
Target sequence in this assay (P23975 whole entry): as above
In experiment [9] the target is T2, Sodium-dependent serotonin transporter. Kind of experiment: Ratio of serotonin uptake to serotonin binding.
Target sequence in this assay (P31645 whole entry, looked up): as the sequence (P31645 whole entry) above
Experiment [10] deals with Monoamine transporters; serotonin & dopamine (Homo sapiens) (UniProt P31645+Q01959). Kind of experiment: Ratio of inhibition of serotonin uptake to inhibition of dopamine uptake. It is filed as protein assay.
Experiment [11] concerns the target T3, Sodium-dependent noradrenaline transporter. Kind of experiment: Ratio of norepinephrine uptake to norepinephrine binding.
Target sequence in this assay (P23975 whole entry, looked up): as the sequence (P23975 whole entry) above

Sequence of Monoamine transporters; serotonin & dopamine (Homo sapiens) (P31645 whole entry, looked up): as the sequence (P31645 whole entry) above
Sequence of Monoamine transporters; serotonin & dopamine (Homo sapiens) (Q01959 whole entry, looked up): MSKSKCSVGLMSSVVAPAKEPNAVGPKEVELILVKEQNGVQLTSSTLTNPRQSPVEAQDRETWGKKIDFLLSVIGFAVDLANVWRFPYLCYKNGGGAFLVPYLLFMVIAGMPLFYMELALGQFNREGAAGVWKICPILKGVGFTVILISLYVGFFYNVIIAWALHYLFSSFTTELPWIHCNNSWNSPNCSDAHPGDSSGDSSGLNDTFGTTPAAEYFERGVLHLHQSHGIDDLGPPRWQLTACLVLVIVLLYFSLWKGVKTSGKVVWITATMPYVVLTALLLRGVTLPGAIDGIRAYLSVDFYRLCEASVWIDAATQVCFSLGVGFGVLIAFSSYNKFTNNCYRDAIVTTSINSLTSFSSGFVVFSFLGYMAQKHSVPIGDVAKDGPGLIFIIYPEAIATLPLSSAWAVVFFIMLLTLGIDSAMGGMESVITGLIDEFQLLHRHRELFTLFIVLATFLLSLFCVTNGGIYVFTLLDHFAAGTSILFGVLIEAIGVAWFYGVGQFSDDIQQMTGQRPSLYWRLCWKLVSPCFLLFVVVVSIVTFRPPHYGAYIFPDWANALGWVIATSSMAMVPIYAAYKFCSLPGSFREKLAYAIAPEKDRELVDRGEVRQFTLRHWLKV
T1 sequence (Q01959 whole entry): as the sequence (Q01959 whole entry, looked up) above

On to `Clc1ccc([C@@H]2C[C@@H](NCc3ccccc3)c3ccccc32)cc1Cl` (relative stereo), for which the Ratio in [1] is 1.6. Also, the results for the inhibition constant (Ki) in [2], in [4] and in experiment [5] were 80 nM, 380 nM and 460 nM, respectively. Also, the IC50 was more than 10000 nM in experiment [3], 130 nM in [6] and 2600 nM in experiment [8]. Besides, the 50% effective dose (ED50) in experiment [7] is more than 20 mg/kg.
For the molecule `CN[C@@H]1C[C@@H](c2ccc(Cl)c(Cl)c2)c2ccccc21` (relative stereo) [(R,S)-INDATRALINE], it took a dose of 1.2 mg/kg to reach the 50% effect level in experiment [7] (ED50).
In the case of `CCCN(C)[C@H]1C[C@@H](c2ccc(Cl)c(Cl)c2)c2ccccc21` (relative stereo), the Ratio in experiment [1] came out at 0.83; in experiment [9] it was 4; in experiment [10] it was 0.8; in experiment [11], 0.27. Moreover, the half-inhibitory concentration (IC50) in experiment [3] amounted to 810 nM; in experiment [6], 1000 nM; in experiment [8], 540 nM. Moreover, the figures for the inhibition constant (Ki) in experiment [4] and in experiment [5] were 200 nM and 2000 nM, respectively.
In the case of `CN(C)[C@@H]1C[C@@H](c2ccc(Cl)c(Cl)c2)c2ccccc21` (stereo in doubt; (+)) [listing 1 of 2 here], the results for the Ratio in [1], in experiment [9] and in experiment [10] were 14, 110 and 0.053, respectively.
`CN(C)[C@H]1C[C@@H](c2ccc(Cl)c(Cl)c2)c2ccccc21` (relative stereo): the Ratio in [1] came out at 8.7; in experiment [9], 2.3; in experiment [10], 0.01. Moreover, the values for the Ki in experiment [2], in experiment [4] and in experiment [5] were 63 nM, 2.4 nM and 150 nM, respectively. In addition, the figures for the half-maximal inhibitory concentration (IC50) in [3], in [6] and in experiment [8] were 5.5 nM, 550 nM and 86 nM, respectively.
In the case of `CC(C)N(C)[C@H]1C[C@@H](c2ccc(Cl)c(Cl)c2)c2ccccc21`, the Ratio was determined as 1.4 in [1], 25 in experiment [9] and 1.9 in experiment [10]. Moreover, the inhibition constant (Ki) in [2] was 680 nM; in [4], 73 nM; in experiment [5], 650 nM. In addition, the half-maximal inhibitory concentration (IC50) in [3] turned out to be 1800 nM; in experiment [6], 960 nM; in [8], 1800 nM.
Turning to `CN([C@H]1C[C@@H](c2ccc(Cl)c(Cl)c2)c2ccccc21)C(C)(C)C` (relative stereo), the inhibition constant (Ki) is 2800 nM in experiment [2], more than 10000 nM in [4] and 2200 nM in experiment [5]. The half-inhibitory concentration (IC50) in [6] and in [8] was more than 10000 nM each time.
Regarding `CC(C)N[C@@H]1C[C@@H](c2ccc(Cl)c(Cl)c2)c2ccccc21`, the Ratio in experiment [1] is 1.6; in experiment [9], 2.6; in [10], 4.7; in experiment [11] it was 0.68. The inhibition constant (Ki) in experiment [2] is 32 nM; in experiment [4], 93 nM; in experiment [5], 110 nM. Also, the concentration for half-maximal inhibition (IC50) in experiment [3] was determined as 240 nM; in experiment [6], 51 nM; in [8], 75 nM. Further, it took a dose of 3.1 mg/kg to reach the 50% effect level in [7] (ED50).
For `CCN(C)[C@H]1C[C@@H](c2ccc(Cl)c(Cl)c2)c2ccccc21` (relative stereo), the Ratio was 0.8 in [1], 5.5 in [9], 0.14 in experiment [10] and 1.8 in experiment [11]. In addition, the Ki in experiment [2] amounted to 660 nM; in [4] it was 13 nM; in experiment [5], 2400 nM. Moreover, the half-maximal inhibitory concentration (IC50) was determined as 72 nM in [3], 530 nM in experiment [6] and 4400 nM in [8].
Take `CCN[C@H]1C[C@@H](c2ccc(Cl)c(Cl)c2)c2ccccc21`: the results for the Ratio in experiment [1], in experiment [9] and in [10] were 11, 4 and 0.02, respectively. For the same molecule, the values for the inhibitory constant (Ki) in experiment [2] and in [4] were 140 nM and 4.7 nM, respectively. Besides, the figures for the IC50 in experiment [3], in experiment [6] and in experiment [8] were 19 nM, 1000 nM and 170 nM, respectively.
As for `CN(C)[C@@H]1C[C@@H](c2ccc(Cl)c(Cl)c2)c2ccccc21` (stereo in doubt; (-)) [listing 1 of 2 here], the Ratio in experiment [1] amounted to 17; in [10], 0.02.
As to `CN(C)[C@@H]1C[C@@H](c2ccc(Cl)c(Cl)c2)c2ccccc21` (stereo in doubt; (+)) [listing 2 of 2 here], the Ki in experiment [2] stood at 8.7 nM; in experiment [4], 0.06 nM; in [5] it was 52 nM. Moreover, the half-maximal inhibitory concentration (IC50) in [3] worked out at 6.3 nM; in experiment [6] it was 120 nM; in experiment [8], 21 nM. This molecule had a 50% effective dose (ED50) in [7] of 0.96 mg/kg.
Consider `CCN[C@@H]1C[C@@H](c2ccc(Cl)c(Cl)c2)c2ccccc21` (relative stereo), for which the Ratio stood at 7.5 in [1], 6.5 in [9] and 0.21 in [10]. Also, the figures for the Ki in experiment [2], in [4] and in experiment [5] were 8.1 nM, 2 nM and 48 nM, respectively. For the same molecule, the IC50 amounted to 13 nM in experiment [3], 61 nM in experiment [6] and 28 nM in experiment [8]. In experiment [7], the 50% effect level (ED50) was put at a dose of 1 mg/kg.
On to `CCN(C)[C@@H]1C[C@@H](c2ccc(Cl)c(Cl)c2)c2ccccc21` (relative stereo), for which the Ratio was 6.9 in experiment [1], 1.5 in experiment [9], 0.089 in [10] and 0.6 in [11]. Further, the Ki was found to be 39 nM in experiment [2], 16 nM in experiment [4] and 250 nM in experiment [5]. The IC50 in experiment [3] turned out to be 24 nM; in [6] it was 270 nM; in experiment [8] it was 150 nM. Moreover, the ED50 in experiment [7] was 2.7 mg/kg.
Consider `Clc1ccc([C@@H]2C[C@H](NCc3ccccc3)c3ccccc32)cc1Cl` (relative stereo), for which the Ki in experiment [2] was 1100 nM; in [4] it was 2100 nM; in experiment [5], 4800 nM. Besides, the figures for the concentration for half-maximal inhibition (IC50) in [3], in experiment [6] and in experiment [8] were more than 10000 nM, 5300 nM and more than 10000 nM, respectively.
Consider `CC(C)(C)N[C@H]1C[C@@H](c2ccc(Cl)c(Cl)c2)c2ccccc21` (relative stereo), for which the values for the Ratio in experiment [1] and in [11] were 2.3 and 1.6, respectively. Also, the inhibition constant Ki in experiment [2] was found to be 650 nM; in [4], 1700 nM; in experiment [5], 1100 nM. Also, the half-maximal inhibitory concentration (IC50) was more than 10000 nM in experiment [3], 1500 nM in [6] and 1800 nM in [8].
As for `CN(Cc1ccccc1)[C@H]1C[C@@H](c2ccc(Cl)c(Cl)c2)c2ccccc21` (relative stereo), the Ki is more than 10000 nM in experiment [2], 300 nM in [4] and more than 10000 nM in experiment [5]. In addition, the values for the IC50 in [3] and in experiment [8] were 700 nM and more than 10000 nM, respectively. Also, the Ratio in experiment [9] turned out to be 2.3.
With `CN(C)[C@@H]1C[C@@H](c2ccc(Cl)c(Cl)c2)c2ccccc21` (stereo in doubt; (-)) [listing 2 of 2 here], the Ki in experiment [2] was found to be 38 nM; in experiment [4], 3.6 nM; in [5], 130 nM. Besides, the IC50 turned out to be 130 nM in [3], 650 nM in experiment [6] and 130 nM in [8].
Turning to `CN([C@@H]1C[C@@H](c2ccc(Cl)c(Cl)c2)c2ccccc21)C(C)(C)C` (relative stereo), in [1], the Ratio stood at 3. Further, the inhibition constant (Ki) in [2] was determined as 890 nM; in experiment [4], 4700 nM; in experiment [5], 440 nM. Moreover, the IC50 is more than 10000 nM in [3], 2700 nM in [6] and 1000 nM in [8].
For `CC(C)N[C@H]1C[C@@H](c2ccc(Cl)c(Cl)c2)c2ccccc21` (relative stereo), the Ratio worked out at 3.1 in [1], 2.3 in experiment [9], 0.21 in [10] and 0.43 in experiment [11]. In addition, the Ki in experiment [2] turned out to be 450 nM; in experiment [4] it was 130 nM; in experiment [5], 3500 nM. Besides, the values for the concentration for half-maximal inhibition (IC50) in [3], in experiment [6] and in [8] were 300 nM, 1400 nM and 1500 nM, respectively.
Consider `CCCN[C@H]1C[C@@H](c2ccc(Cl)c(Cl)c2)c2ccccc21` (relative stereo), for which the Ratio in [1] turned out to be 2.2; in experiment [9], 2.6; in [10] it was 2.1; in experiment [11], 1.2. The values for the inhibition constant Ki in [2], in [4] and in [5] were 280 nM, 500 nM and 540 nM, respectively. The concentration for half-maximal inhibition (IC50) came out at 1300 nM in [3], 620 nM in experiment [6] and 630 nM in [8].
`CN(C)[C@@H]1C[C@@H](c2ccc(Cl)c(Cl)c2)c2ccccc21` (relative stereo): the results for the Ratio in [1], in [9] and in [10] were 11, 200 and 0.033, respectively.
For `CN(Cc1ccccc1)[C@@H]1C[C@@H](c2ccc(Cl)c(Cl)c2)c2ccccc21` (relative stereo), the Ratio in experiment [1] came out at 4.6; in experiment [9] it was 21; in experiment [10], 6.7. Moreover, the Ki in experiment [2] was found to be 120 nM; in experiment [4] it was 180 nM; in experiment [5], 2800 nM. Besides, the 50% inhibitory concentration (IC50) in [3] worked out at 3700 nM; in experiment [6], 550 nM; in [8] it was 1600 nM. In addition, the ED50 in experiment [7] is 5.7 mg/kg.

For orientation: Ki means the equilibrium dissociation constant of an inhibitor or competing ligand from its target. A lower Ki goes with tighter binding. One may read the IC50 as the midpoint of a concentration-inhibition curve. Low readings indicate greater potency in that assay, high ones weaker potency in that assay. A word on the ED50: it is the dose at which the effect has come halfway, by size or by number of responders. A higher ED50 goes with a need for a large dose.
